Bioassay records from PubChem.
This is a sample that favours compounds with a hit; in the whole collection about 1.8% have one here.
GalR3 antag = human GalR3 antagonism; O60755; HEK293 GalR3-CNG cAMP membrane potential fluorescence; galR3 body fused to GalR1 C-terminus; inhibition, % at 3 µM; hit rate 0.44% among 360,000; AID 651719;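 active means inhibition above the screen-wide average plus 3 SD, cut at about 13% in these data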;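 further: forskolin and galanin both at EC90 stimulate the cells; cAMP rise reported by CNG channel membrane potential dye signal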
Target sequence (O60755 1-299 limits assumed): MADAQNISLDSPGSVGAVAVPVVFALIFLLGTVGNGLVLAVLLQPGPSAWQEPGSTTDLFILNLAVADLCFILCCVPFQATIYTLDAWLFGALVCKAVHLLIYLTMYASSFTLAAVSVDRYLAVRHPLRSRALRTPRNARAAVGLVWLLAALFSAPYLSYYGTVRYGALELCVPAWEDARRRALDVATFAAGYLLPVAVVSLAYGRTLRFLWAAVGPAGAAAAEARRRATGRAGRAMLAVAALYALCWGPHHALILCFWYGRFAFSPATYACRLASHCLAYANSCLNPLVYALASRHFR
NR2E3 ag-1 = activates human NR2E3 receptor | Q9Y5X4 | CHO-S Gal4-NCOR/VP16-NR2E3 two-hybrid, luciferase | inhibition of corepressor binding, % at 3.98 µM | hit rate 0.35% among 360,000 | AID 602229;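 active means inhibition above the mean of all tested compounds plus 3 SD, cut at about 70% in these data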;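 further: higher means lower luciferase signal from less NR2E3 corepressor binding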
Target sequence (Q9Y5X4 whole entry, looked up, the tested form may be a part): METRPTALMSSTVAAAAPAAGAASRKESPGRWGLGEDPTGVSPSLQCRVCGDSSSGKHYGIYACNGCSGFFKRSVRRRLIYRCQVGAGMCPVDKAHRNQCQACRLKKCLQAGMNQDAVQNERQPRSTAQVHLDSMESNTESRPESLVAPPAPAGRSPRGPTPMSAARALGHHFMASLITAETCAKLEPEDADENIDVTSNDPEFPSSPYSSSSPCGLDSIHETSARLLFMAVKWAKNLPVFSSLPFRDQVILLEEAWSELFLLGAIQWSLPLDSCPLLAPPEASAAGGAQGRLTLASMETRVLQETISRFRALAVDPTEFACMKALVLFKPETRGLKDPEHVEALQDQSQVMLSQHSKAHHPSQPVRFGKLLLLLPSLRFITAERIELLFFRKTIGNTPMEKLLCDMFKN
Rev-erbA mod = Rev-erb alpha (human) modulation; P20393; Rev-erbα–FITC-DNA binding, fluorescence polarization, 90 min; activity, % at 10 µM; hit rate 0.79% among 370,000;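 active means activity above about 14%, limit read from the data; passing the limit was not always enough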
NR2E3 ag-2 = agonists of human nuclear receptor NR2E3. Q9Y5X4. GST-NR2E3/biotin-RetCOR TR-FRET, 1536-well. inhibition of corepressor binding, % at 4.78 µM. hit rate 0.12% among 320,000;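 active means percent inhibition above the cutoff of mean plus 3 SD of all tested compounds, set per screening campaign, cut at about 20% in these data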
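Material: NR2E3–RetCOR corepressor complex / Amount: 1.35 nM GST-NR2E3 / Medium: Tris pH 7.5 / Compound: single nominal compound dose of 4.8 µM / Incubation: 5 h at 4 °C / Technique: TR-FRET, Eu(K)-anti-GST donor, streptavidin-D2 acceptor, ex 340, em 617/671 nm / Read-out basis: percent loss of FRET ratio relative to control wells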
PG9 binder = binds the HIV-1 gp120 antibody PG9; TR-FRET gp120-PG9 antibody binding; inhibition, % at 6.7 µM; hit rate 0.43% among 360,000; AID 624416; in the data active means inhibition above about 8.5%
NR2E3 ag conf = NR2E3 agonism confirmed in two-hybrid assay | shares compounds with NR2E3 ag-1 | CHO-S mammalian two-hybrid NR2E3-NCOR, luciferase luminescence | inhibition, % at 3.98 µM | hit rate 51% among 2,300 | AID 624378;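 active means average inhibition above a cutoff equal to the mean inhibition of all tested compounds plus one SD, cut at about 70% in these data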
GAL4-VP16 luc = reduces GAL4-VP16 reporter signal in NR2E3 counterscreen; shares compounds with NR2E3 ag-1; CHO-S GAL4-VP16 luciferase reporter, luminescence; inhibition, % at 3.98 µM; hit rate 29% among 2,300; AID 624379;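 active means mean inhibition above a cutoff equal to the average over all tested compounds plus one standard deviation, cut at about 70% in these data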;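 further: luciferase from a UAS reporter driven by GAL4-VP16 transactivation; higher means less reporter light so more repression of VP16 activity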
Hits are given with their value; . = inactive; / = no result given.

SMILES	GalR3 antag	NR2E3 ag-1	Rev-erbA mod	NR2E3 ag-2	PG9 binder	NR2E3 ag conf	GAL4-VP16 luc
O=C(CC(Nc1ccc(Cl)cc1Cl)C(=O)O)c1ccccc1 (centres undefined)	.	.	.	.	.	.	.
CC(C)CN1C(=O)C[C@]2(C(=O)N(C)c3ccc(NS(=O)(=O)c4ccc(F)cc4)cc32)C1c1ccccc1 (some centres undefined)	/	/	.	/	/	/	/
O=C1N/C(=C\c2ccc(O)cc2)C(O)=C1C=NCc1ccccc1	.	.	.	.	.	72.8	.
CCOc1ccc(NC(=O)CSc2nnc(-c3n[nH]c4c3CCC4)n2N)cc1	/	/	.	/	/	/	/
COc1cccc(-c2nn3c(-c4cccc(C)c4)nnc3s2)c1	.	.	.	.	.	/	/
CNC(=S)N/N=C/c1cc(Br)cc(Br)c1O	.	89.0	.	.	.	.	.
Clc1ccc2nc(-c3ccccn3)c(Nc3ccc4c(c3)OCO4)n2c1	.	.	.	.	.	.	.
COc1ccc(CN(Cc2cc3cc(C)ccc3[nH]c2=O)C(=O)N(C)C)cc1	.	.	.	.	.	/	/
CCOC(=O)Cc1c(C)nc2c(C#N)c[nH]n2c1=O	.	.	.	.	.	/	/
O=C(CSc1nc2ccccc2nc1N1CCCCC1)N1CCN(c2ccccc2)CC1	/	.	.	.	.	/	/
CN(CC(=O)Nc1cccc(F)c1)C(=O)c1cccc(S(=O)(=O)N2CCN(c3ccc(F)cc3)CC2)c1	.	.	.	/	.	.	.
O=C1Cc2c([nH]c3ccc([N+](=O)[O-])cc23)-c2ccccc2N1	.	85.4	.	/	.	97.2	71.2
Cc1cc(C(=O)Nc2ccc(Cl)c(Cl)c2)n(-c2ccccc2)n1	/	/	.	/	/	/	/
COc1ccc(CN(C)S(=O)(=O)c2nnc(NC(=O)c3cccc(OC)c3)s2)cc1	.	.	.	.	.	/	/
COC(=O)[C@H](C(C)C)N(CCCc1cn(Cc2ccccc2)nn1)S(=O)(=O)c1ccccc1Br	/	/	.	/	/	/	/
O=C(NCc1cccnc1)/C(=C\c1ccc(-c2cccc(Cl)c2)o1)S(=O)(=O)c1ccccc1	.	91	.	.	.	.	.
Cc1noc(C)c1S(=O)(=O)N1CCN(c2ccc(Cl)cc2)CC1	.	.	.	.	.	/	/
COCCCNC(=O)C[C@H]1C[C@@]2(C(=O)OC)C(=C[C@H](COCc3ccccc3)O[C@@H]2C)N(Cc2cccc3ccccc23)C1=O	/	/	.	/	/	/	/
COC(=O)C[C@H]1CC[C@@H]2[C@@H](COc3ccc(NC(=O)C4CCCCC4)cc3C(=O)N2C)O1	/	/	.	/	/	/	/
CCCOc1ccc(C2C(C(=O)c3ccco3)=C(O)C(=O)N2CCCn2ccnc2)cc1OC (centres undefined)	.	.	.	/	.	/	/
COc1ccc(NC(=O)NNC(=O)COc2ccc3ccccc3c2)cc1OC	.	.	.	.	.	/	/
Cc1cc(OC[C@@H](O)CN2CCC(C(O)(c3ccccc3)c3ccccc3)CC2)ccc1Br	/	/	.	/	/	/	/
COc1ccc(Nc2cc(C)nc(NCc3ccccc3)n2)cc1	.	.	.	.	.	85.7	.
N#Cc1c(-c2cccs2)cc(-c2ccccn2)nc1N	.	.	.	.	.	.	.
COC(=O)c1cc(-c2ccc(C(C)=O)cc2)c(=O)n2c1CCC2	/	/	.	/	/	/	/
SMILES	GalR3 antag	NR2E3 ag-1	Rev-erbA mod	NR2E3 ag-2	PG9 binder	NR2E3 ag conf	GAL4-VP16 luc
COc1ccc(-c2csc(NC(=O)c3ccccc3NS(=O)(=O)c3ccc(C)cc3)n2)cc1	.	95.0	.	.	.	98.2	84.7
CCS(=O)(=O)c1ccc(O)c(NC(=O)CCCC(=O)O)c1	.	.	.	.	.	/	/
Cn1c(=O)c2c(c3ccccc31)OC(C)(C)C=C2	.	/	.	/	.	/	/
Cc1ccc(C)c(NS(=O)(=O)c2ccc(-c3cnc(C4CC4)o3)cc2)c1	.	80.3	.	.	.	.	.
COc1cccc(C(=O)Nc2nnc(S(=O)(=O)N(C)Cc3ccc(F)cc3)s2)c1	.	.	.	.	.	.	.
CSC1SCC2C(=O)N(C)C(C(C)C)C(=O)OCC(NC(=O)c3cnc4ccccc4n3)C(=O)NC(C)C(=O)N(C)C1C(=O)N(C)C(C(C)C)C(=O)OCC(NC(=O)c1cnc3ccccc3n1)C(=O)NC(C)C(=O)N2C (centres undefined)	.	102.8	.	/	.	98.3	94.9
CCC(=O)Nc1sc2c(c1C(N)=O)CCN(C(C)=O)C2	.	.	.	.	.	/	/
O=C1c2cccc(O)c2C(=O)c2c(O)cccc21	/	/	.	.	/	/	/
CCOC(=O)c1[nH]c2ccc(OC)cc2c1NC(=S)N1CCN(c2ccccn2)CC1	.	.	.	.	.	/	/
COC(=O)[C@H](C(C)C)N1Cc2nnn(Cc3ccccc3)c2-c2ccccc2S1(=O)=O	/	/	.	/	/	/	/
CN(CC(=O)Nc1ccccc1Cl)C(=O)c1cccc(S(=O)(=O)N2CCN(c3ccc(F)cc3)CC2)c1	.	94	.	.	.	73	.
COc1ccccc1CNC(=O)[C@H](C)NC(=O)[C@@H]1Cc2ccccc2CN1	.	.	.	.	.	/	/
COc1cc(OC)cc(-c2c(Sc3ccccc3)c3cc(-c4cnc(OC)nc4)ccc3n2C)c1	.	.	.	/	.	/	/
Cc1ccc(-n2c(SCc3ccc(Cl)c(Cl)c3)nnc2-c2ccc(C(C)(C)C)cc2)cc1	/	/	.	/	/	/	/
Cc1ccc(S(=O)(=O)N(CC(=O)Nc2ccccc2C(=O)O)c2cccc(Cl)c2C)cc1	.	89.8	.	.	.	97.8	.
CN(CC(=O)Nc1ccccc1Cl)C(=O)c1cccc(S(=O)(=O)N2CCN(Cc3ccccc3)CC2)c1	.	102	.	.	.	.	.
CCOC(=O)c1cc(S(=O)(=O)Nc2cccc(OC)c2)cn1C	.	.	.	.	.	.	.
CCc1ccc(S(=O)(=O)/N=C2\C=C(Nc3ccc(O)cc3)C(=O)c3ccccc32)cc1	/	113.0	/	.	/	99.9	100.5
O=C(N[C@H](C(=O)N1CCC[C@H]1C(=O)NC1CCCC1)c1ccccc1)C1CCCC1	.	/	.	/	.	/	/
CCOC(=O)c1cnc(-n2nc(C)cc2C)nc1NC(C)c1ccccc1 (centres undefined)	.	98	.	.	.	.	.
COc1cnc(-c2ccccn2)nc1Sc1ccccc1	.	94	.	.	.	.	.
COCCCN1CCC2(CCC(c3ccccc3)CC2)C1=O (centres undefined)	/	/	.	/	/	/	/
COCCn1c(C)cc(C(=O)COC(=O)c2cccc(O)c2)c1C	.	.	.	.	.	.	.
CC(C)(C)c1cccc(Cn2nnc3ccccc32)c1O	.	.	.	.	.	.	.
CC(=O)c1cccc(NS(=O)(=O)c2ccc(-c3cnc(C4CC4)o3)cc2)c1	.	100.5	.	.	.	94.9	82.4
CC[C@H](C)Cc1cn([C@@H](CCCN=C(NC(=O)OC(C)(C)C)NC(=O)OC(C)(C)C)C(=O)NCCCCCCCCCCC(=O)N2CCN(C(=O)OC(C)(C)C)CC2)nn1	/	.	/	.	/	/	/
CCOC(=O)[C@@]12CCCC3=C1N(CCC3)C(=O)[C@H]2CC(=O)N1CCN(C(=O)C2CC2)CC1	/	/	.	/	/	/	/
Cc1cc(Cn2nnc3ccccc32)c(O)c(C(C)(C)C)c1	.	80.3	.	.	.	.	.
